Laboratory results: ChEMBL document CHEMBL2176891, “Structural investigation of anti-Trypanosoma cruzi 2-iminothiazolidin-4-ones allows the identification of agents with efficacy in infected mice” (J Med Chem, 2012)
Active and inactive are the calls of the source. No cut-off for these calls is given here.

Legend:
Trypanosoma cruzi [1] = assay: Antitrypanosomal activity against trypomastigotes of Trypanosoma cruzi Y infected in mouse peritoneal macrophages assessed as reduction of intracellular parasite level at 10 uM after 4 days; type: functional, organism-based
Outline: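 Peritoneal exudate macrophages, 2 × 10⁵/well on coverslips, infected with Y strain trypomastigotes at 10 parasites per macrophage for 2 h, then washed. Compound in DMSO added for 6 h, medium replaced, culture continued 4 days. After methanol fixation and Giemsa staining, 100 cells per slide counted for % infected macrophages and amastigotes per cell. IC50 based on % infected cells versus untreated.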

Trypanosoma cruzi [2] = assay: Inhibition of trypomastigotes of Trypanosoma cruzi Y invasion to mouse peritoneal macrophages at 50 uM […]; type: functional, organism-based
Trypanosoma cruzi [3] = assay: Antitrypanosomal activity against trypomastigotes of Trypanosoma cruzi Y infected in LLC-MK2 cells assessed as parasite motility after 24 hrs; type: functional, organism-based; details: LLC-MK2, 24 h
Outline: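 Y strain bloodstream trypomastigotes taken from LLC-MK2 culture supernatant, 4 × 10⁵ cells/well. Five compound concentrations (DMSO), triplicate, 24 h at 37 °C, 5% CO₂. Viable parasites judged by motility in a Neubauer chamber. Inhibition calculated relative to untreated culture; IC50 by nonlinear regression.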

Trypanosoma cruzi [4] = assay: Antitrypanosomal activity against epimastigotes of Trypanosoma cruzi Y in axenic culture assessed as parasite motility after 11 days; details: 264 h
[5] = Cytotoxicity against BALB/c mouse splenocytes assessed as highest nontoxic concentration by measuring [3H]-thymidine incorporation after 24 hrs by beta-radiation counting; type: cell-based, Splenocyte; details: mouse, splenocytes, read-out: Activity
Outline: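 BALB/c splenocytes, 5 × 10⁶ cells/well in RPMI-1640 with 10% FBS. Compound in DMSO at 1.0, 10 and 100 μg/mL or more, triplicate; untreated and saponin controls. 24 h at 37 °C, 5% CO₂. 1.0 μCi ³H-thymidine added, incorporation read by β-counting as % of untreated. Highest nontoxic concentration estimated.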

[6] = biological target: Cruzipain (Trypanosoma cruzi) (UniProt P25779); assay: Inhibition of Trypanosoma cruzi recombinant cruzain using Z-FR-AMC as substrate at 100 uM preincubated for 10 mins before substrate addition
Chain of Cruzipain (Trypanosoma cruzi) (P25779 123-467 limits assumed): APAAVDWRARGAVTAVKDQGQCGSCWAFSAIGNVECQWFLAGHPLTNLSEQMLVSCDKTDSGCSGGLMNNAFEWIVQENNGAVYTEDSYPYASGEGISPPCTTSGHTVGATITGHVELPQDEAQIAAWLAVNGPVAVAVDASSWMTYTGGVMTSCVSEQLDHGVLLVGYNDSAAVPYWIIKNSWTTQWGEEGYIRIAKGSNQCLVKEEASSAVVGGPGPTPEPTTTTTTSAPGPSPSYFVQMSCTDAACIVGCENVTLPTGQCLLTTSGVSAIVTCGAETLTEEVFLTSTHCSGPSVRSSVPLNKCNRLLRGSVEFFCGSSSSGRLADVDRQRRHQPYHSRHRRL
Outline: (§1)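 Recombinant cruzain preincubated 10 min at room temperature with compound (DMSO) in phosphate buffer containing EDTA, 100 mM NaCl and DTT. Z-FR-AMC then added; final 0.5 nM enzyme and 2 μM substrate. Fluorescence read at 1, 5 and 10 min; % inhibition versus no-inhibitor control. Single-point values are triplicate means; IC50 by nonlinear regression from multiple concentrations. Some runs used 0.01% Triton X-100.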

[7] = biological target: Cruzipain (Trypanosoma cruzi) (UniProt P25779); assay: Inhibition of Trypanosoma cruzi recombinant cruzain using Z-FR-AMC as substrate at 20 uM preincubated for 10 mins before substrate addition
Procathepsin L [8] = biological target: T1, Procathepsin L (Homo sapiens, UniProt P07711); assay: Inhibition of recombinant cathepsin L using ZFR-pNA as substrate at 100 uM preincubated for 45 mins
Outline: (§2)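 Recombinant cathepsin L or S activated with 1 mM DTT in 0.1 M acetate pH 5.5. Preincubated 45 min at room temperature with compound in phosphate buffer with 0.1% BSA, 1 mM EDTA and 0.001% Tween. Z-FR-pNA added, reaction 5 min; final 30 nM enzyme and 5.0 μM substrate. Triplicate runs; IC50 from at least seven concentrations.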
Target sequence in this assay (P07711 114-333 limits assumed): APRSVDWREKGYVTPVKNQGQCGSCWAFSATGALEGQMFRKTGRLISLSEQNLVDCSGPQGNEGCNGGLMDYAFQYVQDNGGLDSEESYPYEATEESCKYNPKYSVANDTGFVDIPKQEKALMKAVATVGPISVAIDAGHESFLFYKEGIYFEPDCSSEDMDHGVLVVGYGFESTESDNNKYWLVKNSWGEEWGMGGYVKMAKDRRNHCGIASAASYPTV

[9] = Solubility of the compound in 0.1 M sodium acetate pH 5.5; type: physicochemical; details: buffer
Cruzipain = Cruzipain (Trypanosoma cruzi, UniProt P25779); assay: Inhibition of Trypanosoma cruzi recombinant cruzain using Z-FR-AMC as substrate preincubated for 10 mins before substrate addition; outline: as §1
Chain of Cruzipain (P25779 whole entry): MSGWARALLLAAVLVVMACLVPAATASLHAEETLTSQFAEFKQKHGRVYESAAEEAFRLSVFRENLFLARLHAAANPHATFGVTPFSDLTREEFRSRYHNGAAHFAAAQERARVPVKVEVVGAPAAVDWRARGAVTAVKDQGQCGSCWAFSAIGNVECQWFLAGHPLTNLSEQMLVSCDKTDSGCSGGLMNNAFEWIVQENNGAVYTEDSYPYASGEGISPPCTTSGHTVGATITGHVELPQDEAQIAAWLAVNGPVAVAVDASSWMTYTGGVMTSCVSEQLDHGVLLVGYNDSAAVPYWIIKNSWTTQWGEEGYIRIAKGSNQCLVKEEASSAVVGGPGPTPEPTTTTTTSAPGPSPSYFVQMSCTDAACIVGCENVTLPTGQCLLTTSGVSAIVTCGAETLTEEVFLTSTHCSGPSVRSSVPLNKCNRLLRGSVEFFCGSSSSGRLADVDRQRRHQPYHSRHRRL

Cathepsin S = Cathepsin S (Homo sapiens, UniProt P25774); assay: Inhibition of recombinant cathepsin S using ZFR-pNA as substrate preincubated for 45 mins; outline: as §2
Chain of Cathepsin S (P25774 whole entry): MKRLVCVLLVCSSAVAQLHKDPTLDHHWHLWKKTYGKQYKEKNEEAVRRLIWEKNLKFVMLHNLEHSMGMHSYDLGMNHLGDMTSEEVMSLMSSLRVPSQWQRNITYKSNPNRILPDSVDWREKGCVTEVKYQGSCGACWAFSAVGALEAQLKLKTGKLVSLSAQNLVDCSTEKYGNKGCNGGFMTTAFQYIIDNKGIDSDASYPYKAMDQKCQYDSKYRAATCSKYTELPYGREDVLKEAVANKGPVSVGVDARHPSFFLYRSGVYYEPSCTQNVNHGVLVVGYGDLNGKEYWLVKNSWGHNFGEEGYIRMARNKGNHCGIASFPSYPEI

Procathepsin L [10] = biological target: T1, Procathepsin L; assay: Inhibition of recombinant cathepsin L using ZFR-pNA as substrate preincubated for 45 mins; outline: as §2
Target sequence in this assay (P07711 whole entry): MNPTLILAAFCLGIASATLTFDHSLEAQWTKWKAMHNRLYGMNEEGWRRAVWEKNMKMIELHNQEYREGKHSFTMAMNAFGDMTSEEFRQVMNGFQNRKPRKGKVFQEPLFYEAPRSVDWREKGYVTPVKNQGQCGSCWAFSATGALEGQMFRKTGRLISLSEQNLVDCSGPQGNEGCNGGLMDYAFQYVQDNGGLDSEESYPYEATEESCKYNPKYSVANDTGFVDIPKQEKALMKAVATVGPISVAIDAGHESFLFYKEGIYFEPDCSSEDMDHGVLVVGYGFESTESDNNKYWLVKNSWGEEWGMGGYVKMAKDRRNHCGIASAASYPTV

[11] = biological target: Cruzipain (Trypanosoma cruzi) (UniProt P25779); assay: Inhibition of Trypanosoma cruzi recombinant cruzain using Z-FR-AMC as substrate at 20 uM preincubated for 10 mins before substrate addition in presence of 0.01% of Triton X-100; outline: as §1

Row | SMILES | IC50 (Trypanosoma cruzi [3]) [µM] | IC50 (Trypanosoma cruzi [4]) [µM] | inhibition [7] | MNTC at 24 h [5] [µg/mL] | also measured
1 | C/C(COc1ccccc1)=N\Nc1nc(-c2ccncc2)cs1 | 3.9 | 4 | – | 100 | Activity (Trypanosoma cruzi [1]): inactive; inhibition (Trypanosoma cruzi [2]): inactive; inhibition [6]: 13.3%
2 | C/C(COc1ccccc1)=N\Nc1nc(-c2ccc(Cl)c(Cl)c2)cs1 | 17 | 19 | 20% | 25 | –
3 | C/C(COc1ccccc1)=N\Nc1nc(-c2ccc(Cl)cc2)cs1 | – | 57.1 | 13% | 100 | –
4 | C[C@@H]1[C@H](O)[C@@H](C)/C=C/C=C/C=C/C=C/C=C/C=C/C=C/[C@H](O[C@@H]2O[C@H](C)[C@@H](O)[C@H](N)[C@@H]2O)C[C@@H]2O[C@](O)(C[C@@H](O)C[C@@H](O)[C@H](O)CC[C@@H](O)C[C@@H](O)CC(=O)O[C@H]1C)C[C@H](O)[C@H]2C(=O)O | – | – | – | – | inhibition (Trypanosoma cruzi [2]): Active
5 | C/C(COc1ccccc1)=N\Nc1nc(-c2ccc(C)cc2)cs1 | 49.7 | 67 | inactive | 100 | –
6 | C/C(COc1ccccc1)=N\N=C1\SC(c2ccccc2)C(=O)N1c1ccccc1 (racemic) | 11.1 | 15.6 | 43% | > 100 | solubility [9]: Insoluble; IC50 (Cruzipain): ND(Insoluble); inhibition (Procathepsin L [8]): 15%
7 | C/C(COc1ccccc1)=N\Nc1nc(-c2ccco2)cs1 | 17.7 | – | – | > 100 | inhibition [6]: 4.7%
8 | C/C(COc1ccccc1)=N\Nc1nc(-c2ccc(F)cc2)cs1 | 11.5 | 41.3 | inactive | > 100 | –
9 | C/C(COc1ccccc1)=N\Nc1nc(-c2cccnc2)cs1 | 12.3 | 20.5 | inactive | 100 | –
10 | C/C(COc1ccccc1)=N\Nc1nc(-c2ccc([N+](=O)[O-])cc2)cs1 | 5.7 | 1.9 | inactive | 100 | Activity (Trypanosoma cruzi [1]): Active
11 | C/C(COc1ccccc1)=N\N=c1\scc(-c2ccccc2)n1-c1ccccc1 | 61.1 | 2.6 | inactive | > 100 | –
12 | C/C(COc1ccccc1)=N\Nc1nc(-c2cccc([N+](=O)[O-])c2)cs1 | 3.8 | 4 | inactive | 100 | –
13 | C/C(COc1ccccc1)=N\Nc1nc(-c2ccc(Cl)cc2Cl)cs1 | 17 | 42.2 | 40% | < 1 | –
14 | C/C(COc1ccccc1)=N\Nc1nc(-c2ccc(Cl)c(Cl)c2Cl)cs1 | – | – | inactive | > 1 | –
15 | C/C(COc1ccccc1)=N\Nc1nc(-c2ccc(C(C)(C)C)cc2)cs1 | – | – | inactive | 50 | –
16 | COc1ccc(-c2csc(N/N=C(\C)COc3ccccc3)n2)cc1 | 17.8 | 14.9 | inactive | 100 | –
17 | C/C(COc1ccccc1)=N\Nc1nc(-c2ccc(Br)cc2)cs1 | – | 49.8 | 25% | 100 | –
18 | C/C(COc1ccccc1)=N\Nc1nc(-c2ccccn2)cs1 | 34.8 | 11.8 | inactive | 100 | –
19 | C/C(COc1ccccc1)=N\Nc1nc(-c2ccc3ccccc3c2)cs1 | 36.4 | 83 | inactive | > 100 | –
20 | CC1CS(=O)(=O)CCN1/N=C/c1ccc([N+](=O)[O-])o1 (stereo not drawn) [NIFURTIMOX] | 2.7 | 1.9 | – | 1 | –
21 | C/C(COc1ccccc1)=N\Nc1nc(-c2cccs2)cs1 | 37.6 | 16.6 | – | 50 | inhibition [6]: 30%

Further lines, with some results ahead:

Row | IC50 (Trypanosoma cruzi [3]) [µM] | IC50 (Trypanosoma cruzi [4]) [µM] | inhibition [7] | SMILES | MNTC at 24 h [5] [µg/mL] | also measured
22 | – | – | 5% | CCC1S/C(=N/N=C(\C)COc2ccccc2)NC1=O (racemic) | > 100 | inhibition (Procathepsin L [8]): 5%
23 | 18 | 12 | 27% | C/C(COc1ccccc1)=N\N=C1\SC(c2ccccc2)C(=O)N1C (racemic) | > 100 | solubility [9]: Insoluble; IC50 (Cruzipain): ND(Insoluble)
24 | 16.8 | 12.2 | 60.8% | C/C(COc1ccccc1)=N\N=C1/NC(=O)C(C(C)C)S1 (racemic) | > 100 | IC50 (Cruzipain; read-out: IC50): 18.9 µM; inhibition (Procathepsin L [8]): 11%
25 | – | – | 3% | C/C(COc1ccccc1)=N\N=C1/NC(=O)C(C)S1 (racemic) | > 100 | inhibition (Procathepsin L [8]): 0%
26 | – | – | 0% | C/C(COc1ccccc1)=N\N=C1\SC(C)C(=O)N1C (racemic) | 25 | –
27 | 18.7 | 34.8 | 63% | C/C(COc1ccccc1)=N\N=C1/NC(=O)C(c2ccccc2)S1 (racemic) | 25 | solubility [9]: Insoluble; inhibition [6]: 63%
28 | – | – | 10% | CCC1S/C(=N/N=C(\C)COc2ccccc2)N(C2CCCCC2)C1=O (racemic) | > 100 | –
29 | 18 | 25.8 | 66% | C/C(COc1ccccc1)=N\N=C1\SCC(=O)N1c1ccccc1 | > 100 | IC50 (Cruzipain; read-out: IC50): 10.2 µM; IC50 (Cathepsin S): > 100 µM; IC50 (Procathepsin L [10]): > 100 µM; inhibition (Procathepsin L [8]): 0%
30 | 175 | 25.6 | inactive | C/C(COc1ccccc1)=N\N=c1\scc(-c2ccccc2)n1C | 10 | –
31 | – | – | 0% | C/C(COc1ccccc1)=N\N=C1\SCC(=O)N1C | > 100 | IC50 (Cruzipain): ND(Insoluble)
32 | 19.9 | 15 | 65% | CCC1S/C(=N/N=C(\C)COc2ccccc2)N(c2ccc(C)cc2)C1=O (racemic) | 100 | IC50 (Cruzipain; read-out: IC50): 11.8 µM
33 | 10.7 | 14 | 81% | C/C(COc1ccccc1)=N\N=C1\SC(C(C)C)C(=O)N1C (racemic) | > 100 | IC50 (Cruzipain; read-out: IC50): 8 µM; IC50 (Cathepsin S): > 100 µM; IC50 (Procathepsin L [10]): > 100 µM; inhibition (Procathepsin L [8]): 0%
34 | 9 | 6.8 | 71% | CCC1S/C(=N/N=C(\C)COc2ccccc2)N(c2ccc(OC)cc2)C1=O (racemic) | 100 | IC50 (Cruzipain; read-out: IC50): 8.7 µM
35 | – | – | 50% | CCC1S/C(=N/N=C(\C)COc2ccccc2)N(C)C1=O (racemic) | > 100 | IC50 (Cruzipain; read-out: IC50): 31.9 µM; IC50 (Cathepsin S): > 100 µM; IC50 (Procathepsin L [10]): > 100 µM; inhibition (Procathepsin L [8]): 6%
36 | 29 | 31.8 | 50% | C/C(COc1ccccc1)=N\N=C1\SC(C)C(=O)N1c1ccccc1 (racemic) | 100 | Activity (Trypanosoma cruzi [1]): Active; IC50 (Cruzipain; read-out: IC50): 10.8 µM; inhibition (Procathepsin L [8]): 0%
37 | 5.8 | 11.1 | 66% | CCC1S/C(=N/N=C(\C)COc2ccccc2)N(c2ccccc2)C1=O (racemic) | 100 | Activity (Trypanosoma cruzi [1]): Active; IC50 (Cruzipain; read-out: IC50): 9.5 µM; IC50 (Cathepsin S): > 100 µM; inhibition [11]: 64%; IC50 (Procathepsin L [10]): > 100 µM; inhibition (Procathepsin L [8]): 4%
38 | 11.2 | 4.2 | 72% | C/C(COc1ccccc1)=N\N=C1\SC(c2ccccc2)C(=S)N1c1ccccc1 (racemic) | 100 | IC50 (Cruzipain; read-out: IC50): 7 µM; inhibition [11]: 79%; IC50 (Procathepsin L [10]): 10.8 µM; inhibition (Procathepsin L [8]): 89%
39 | 31.5 | 26.1 | 48% | CCC1S/C(=N/N=C(\C)COc2ccccc2)NC1=S (racemic) | 25 | IC50 (Cruzipain; read-out: IC50): 18.7 µM; IC50 (Procathepsin L [10]): 13.8 µM; inhibition (Procathepsin L [8]): 81%
